15 molecules from ChEMBL document CHEMBL1153723, “Cytotoxic effects of cardiac glycosides in colon cancer cells, alone and in combination with standard chemotherapeutic drugs” (J Nat Prod, 2009) can be followed below.

pIC50: −log10 of the molar value. The source made the active and inactive calls. No cut-off for these calls is given here. A value given as a limit tells only on which side of the number the result lay.

A short description of test [1]: Cytotoxicity against human CC20 cells assessed as survival index at 10 uM after 72 hrs by FMCA method. The settings on record: CC20, 72 h, read-out: Survival. The format is functional. The procedure, abridged:
(§1)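 Library screen by FMCA at a final 10 µM (10 mM DMSO stocks diluted in PBS); 5000 cells/well, 72 h at 37 °C, then fluorescein diacetate for 50 min with fluorescence at 485/520 nm. Survival index is well fluorescence as % of control wells after blank subtraction. QC required signal/blank >10 and CV <30% in control and blank wells.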

For test [2], the system named is HT-29. Description: Cytotoxicity against human HT-29 cells after 72 hrs by FMCA method relative to digoxin. The format is functional.
Test [3] in a line: Cytotoxicity against human CC20 cells after 72 hrs by FMCA method. It is filed as functional, cell-based. Particulars: CC20, 72 h. The procedure, abridged:
(§2)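 FMCA: cells seeded at 5000/well onto compound plates at nine concentrations (1:2 serial dilutions in PBS from DMSO solutions), in duplicate, for 72 h at 37 °C. Then washed, given fluorescein diacetate for 50 min at 37 °C, and fluorescence read at 485/520 nm. HT29 and CC20 were grown in DMEM, HCT116 in McCoy's 5A. IC50 from nonlinear regression of log concentration–effect curves; three independent experiments, mean ± SEM.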

For test [4], the system named is HCT-116. In words: Cytotoxicity against human HCT116 cells assessed as survival index at 10 uM after 72 hrs by FMCA method. The format is functional. Particulars: HCT-116, 72 h, read-out: Survival. The procedure, abridged: as §1
Test [5] has as its system HCT-116. Description: Cytotoxicity against human HCT116 cells after 72 hrs by FMCA method. It is filed as functional, cell-based. Particulars: HCT-116, 72 h. The procedure, abridged: as §2
Test [6] has as its system HCT-116. Description: Cytotoxicity against human HCT116 cells after 72 hrs by FMCA method relative to digoxin. The format is functional.
Test [7] has as its system HT-29. Description: Cytotoxicity against human HT-29 cells after 72 hrs by FMCA method. The settings on record: HT-29, 72 h. It is filed as functional, cell-based. The method in brief:
as §2

Test [8] can be described thus: Cytotoxicity against human CC20 cells after 72 hrs by FMCA method relative to digoxin. It is filed as functional.
Test [9] concerns HT-29. In words: Cytotoxicity against human HT-29 cells assessed as survival index at 10 uM after 72 hrs by FMCA method. It is filed as functional. Particulars: HT-29, 72 h, read-out: Survival. The procedure, abridged: as §1
Another test concerns HeLa. Description: Inhibition of TNF-alpha-stimulated NF-kappaB translocation from cytoplasm to nucleus in human HeLa cells at 0.4 to 10 uM. The format is functional, cell-based. The procedure, abridged: (§3)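 NF-κB activation high-content kit run per manufacturer: TNF-α-stimulated cells treated at 0.4, 2 and 10 µM (or 0.2, 1 and 5 µM). Cytoplasm-to-nucleus translocation of NF-κB quantified by automated imaging (ArrayScan). TNF-α and bortezomib served as controls.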

A short description of test [10]: Inhibition of Na+/K+ ATPase relative to digoxin.
In test [11] the test system is HT-29. Description: Inhibition of TNF-alpha-stimulated NF-kappaB translocation from cytoplasm to nucleus in human HT-29 cells at 0.4 to 10 uM. The format is functional, cell-based. The procedure, abridged: as §3
The subject of the next test is MCF7. In words: Inhibition of TNF-alpha-stimulated NF-kappaB translocation from cytoplasm to nucleus in human MCF7 cells at 0.4 to 10 uM. The format is functional, cell-based. The method in brief:
as §3

The nature of test [12]: Cytotoxicity against human colon cancer cells after 72 hrs by FMCA method. The format is functional, cell-based. The settings on record: Primary cultures of tumor cells from patients.

By pIC50 is commonly meant −log10 of the IC50, conventionally taken in molar units. On to `C[C@@H]1O[C@@H](O[C@H]2CC[C@]3(C=O)[C@H]4CC[C@]5(C)[C@@H](C6=CC(=O)OC6)CC[C@]5(O)[C@@H]4CC[C@]3(O)C2)[C@H](O)[C@H](O)[C@H]1O` [CONVALLATOXIN], for which the viability at 10 µM was 1% in [1], 3% with HCT-116 [4] and 20% in the test with HT-29 [9]. Also, the Activity was found to be 0.39 in the test on HT-29 [2], 0.04 with HCT-116 [6] and 0.03 in test [8]. Further, the pIC50 in test [3] is more than 7.40; with HCT-116 [5] it was more than 7.40; with HT-29 [7] it was 6.26.
Turning to `CO[C@H]1C[C@H](O[C@H]2CC[C@]3(C=O)[C@H]4CC[C@]5(C)[C@@H](C6=CC(=O)OC6)CC[C@]5(O)[C@@H]4CC[C@]3(O)C2)O[C@H](C)[C@H]1O` [CYMARIN], the figures for the viability at 10 µM (in test [1]; with HCT-116 [4]; with HT-29 [9]) were 2%, 4% and 26%, respectively.
For `C[C@@H]1CC[C@@]2(OC1)O[C@H]1[C@@H](O)[C@H]3[C@@H]4CC[C@H]5C[C@@H](O[C@@H]6O[C@H](CO)[C@H](O[C@@H]7O[C@H](CO)C(O)[C@H](O[C@@H]8OC[C@@H](O)[C@H](O)[C@H]8O)[C@H]7O[C@@H]7O[C@H](CO)[C@H](O)[C@H](O[C@@H]8O[C@H](CO)[C@@H](O)[C@H](O)[C@H]8O)[C@H]7O)[C@H](O)[C@H]6O)[C@H](O)C[C@]5(C)[C@H]4CC[C@]3(C)[C@H]1[C@@H]2C` (stereo partly drawn) [DIGITONIN], the viability at 10 µM in test [1] was determined as 88%; with HCT-116 [4], 62%; in the test on HT-29 [9], 74%. The pIC50 in test [3] was 5.02; with HCT-116 [5] it was 5.06; in the test on HT-29 [7] it was 5.25.
Consider `C[C@H]1O[C@@H](O[C@H]2[C@@H](O)C[C@H](O[C@H]3[C@@H](O)C[C@H](O[C@H]4CC[C@@]5(C)[C@H](CC[C@@H]6[C@@H]5CC[C@]5(C)[C@@H](C7=CC(=O)OC7)CC[C@]65O)C4)O[C@@H]3C)O[C@@H]2C)C[C@H](O)[C@@H]1O` [DIGITOXIN], for which the inhibition result in the test on HeLa, in the test with HT-29 [11] and in the test on MCF7 was “inactive” in each case. Besides, the Activity in [10] amounted to 0.3; with HT-29 [2], 2.91; in the test with HCT-116 [6], 2.74; in [8], 1.71. Besides, the viability at 10 µM in [1] was found to be 2%; in the test with HCT-116 [4], 4%; in the test on HT-29 [9] it was 28%. Also, the negative-log IC50 (pIC50) is 6.39 in [3], 6.13 with HCT-116 [5], 5.39 in the test with HT-29 [7] and 7.00 in test [12].
In the case of `C[C@H]1O[C@@H](O[C@H]2[C@@H](O)C[C@H](O[C@H]3[C@@H](O)C[C@H](O[C@H]4CC[C@@]5(C)[C@H](CC[C@@H]6[C@@H]5C[C@@H](O)[C@]5(C)[C@@H](C7=CC(=O)OC7)CC[C@]65O)C4)O[C@@H]3C)O[C@@H]2C)C[C@H](O)[C@@H]1O` [DIGOXIN], the inhibition entry in the test on HeLa, in the test on HT-29 [11] and in the test with MCF7 was “inactive” each time. Moreover, the Activity (in test [10]; with HT-29 [2]; in the test with HCT-116 [6]; in test [8]) was 1 in each case. Besides, the viability at 10 µM in test [1] turned out to be 1%; in the test with HCT-116 [4] it was 4%; in the test with HT-29 [9] it was 24%. Moreover, the pIC50 in test [3] was 6.62; in the test on HCT-116 [5], 6.57; in the test with HT-29 [7], 5.85; in test [12], 7.00.
Consider `CC(=O)O[C@H]1CC[C@@]2(C)[C@H](CC[C@@H]3[C@@H]2CC[C@]2(C)[C@@H](C4=CC(=O)OC4)[C@@H](OC(C)=O)C[C@]32O)C1` [GITOXIGENIN DIACETATE], for which the viability at 10 µM amounted to 2% in test [1], 17% in the test on HCT-116 [4] and 40% with HT-29 [9].
The matching figures for `C[C@]12CC[C@H](O)C[C@H]1CC[C@@H]1[C@@H]2CC[C@]2(C)[C@@H](C3=CC(=O)OC3)[C@@H](O)C[C@]12O` [GITOXIGENIN]: 54%, 63% and 81%.
The matching figures for `CC(=O)O[C@H]1C[C@H](O[C@H]2[C@@H](O)C[C@H](O[C@H]3[C@@H](O)C[C@H](O[C@H]4CC[C@@]5(C)[C@H](CC[C@@H]6[C@@H]5C[C@@H](O)[C@]5(C)[C@@H](C7=CC(=O)OC7)CC[C@]65O)C4)O[C@@H]3C)O[C@@H]2C)O[C@H](C)[C@H]1O[C@@H]1O[C@H](CO)[C@@H](O)[C@H](O)[C@H]1O` [LANATOSIDE C]: 2%, 5% and 40%.
The matching figures for `CO[C@H]1[C@H](O)[C@H](O[C@H]2CC[C@@]3(C)[C@H](CC[C@@H]4[C@@H]3CC[C@]3(C)[C@@H](C5=CC(=O)OC5)CC[C@]43O)C2)O[C@@H](C)[C@@H]1O` [NERIIFOLIN]: 2%, 3% and 19%.
With `CO[C@H]1C[C@H](O[C@H]2CC[C@@]3(C)[C@H](CC[C@@H]4[C@@H]3CC[C@]3(C)[C@@H](C5=CC(=O)OC5)[C@@H](OC(C)=O)C[C@]43O)C2)O[C@@H](C)[C@@H]1O` [OLEANDRIN], the inhibition entry in the test with HeLa, in the test on HT-29 [11] and with MCF7 was “inactive” throughout. In addition, the Activity in test [10] is 0.42; in the test on HT-29 [2], 0.31; in the test on HCT-116 [6], 0.3; in test [8], 0.38. In addition, the viability at 10 µM turned out to be 2% in test [1], 3% in the test on HCT-116 [4] and 20% in the test with HT-29 [9]. In addition, the negative-log IC50 (pIC50) is 7.05 in test [3], 7.10 with HCT-116 [5] and 6.36 in the test with HT-29 [7].
`C[C@@H]1O[C@@H](O[C@H]2C[C@@H](O)[C@]3(CO)[C@H]4[C@H](O)C[C@]5(C)[C@@H](C6=CC(=O)OC6)CC[C@]5(O)[C@@H]4CC[C@]3(O)C2)[C@H](O)[C@H](O)[C@H]1O` [OUABAIN]: the viability at 10 µM in [1] was determined as 3%; in the test with HCT-116 [4] it was 4%; with HT-29 [9], 22%.
Take `CO[C@H]1[C@H](O)[C@H](O[C@H]2CC[C@@]3(C=O)[C@H](CC[C@@H]4[C@@H]3CC[C@]3(C)[C@@H](C5=CC(=O)OC5)CC[C@]43O)C2)O[C@@H](C)[C@@H]1O` [PERUVOSIDE]: the results for the viability at 10 µM (in test [1]; in the test with HCT-116 [4]; in the test on HT-29 [9]) were 2%, 3% and 24%, respectively.
`C[C@@H]1O[C@@H](O[C@@H]2C=C3CC[C@@H]4[C@H](CC[C@]5(C)[C@@H](c6ccc(=O)oc6)CC[C@]45O)[C@@]3(C)CC2)[C@H](O)[C@H](O)[C@H]1O` [PROSCILLARIDIN]: the Activity in [10] is 0.054; in the test with HT-29 [2], 0.39; in the test on HCT-116 [6], 0.22; in test [8], 0.21. The viability at 10 µM in test [1] was determined as 3%; in the test with HCT-116 [4] it was 1%; with HT-29 [9], 18%. The negative logarithm of the IC50 (pIC50) was more than 6.52 in [3], 7.22 with HCT-116 [5] and 6.26 in the test with HT-29 [7].
Consider `C[C@]12CC[C@H](O)C[C@H]1CC[C@@H]1[C@@H]2[C@H](O)C[C@]2(C)[C@@H](C3=CC(=O)OC3)CC[C@]12O` [SARMENTOGENIN], for which the viability at 10 µM in [1] is 4%; in the test on HCT-116 [4], 26%; with HT-29 [9] it was 63%.
Regarding `C[C@]12CC[C@H]3[C@@H](CC[C@]4(O)C[C@@H](O)CC[C@]34C=O)[C@@]1(O)CC[C@@H]2C1=CC(=O)OC1` [STROPHANTHIDIN], the viability at 10 µM in test [1] was 3%; in the test with HCT-116 [4], 21%; in the test on HT-29 [9], 58%.
